The source of these data is ChEMBL document CHEMBL1137174, “Synthesis and structural-activity relationships of 3-hydroxyquinazoline-2,4-dione antibacterial agents” (2004).

Experiment [1] concerns the target DNA gyrase (Escherichia coli) (UniProt P0AES6+P0AES4). As to the kind of experiment: Concentration required to inhibit in vitro DNA gyrase activity isolated from Escherichia coli. It counts as protein-complex assay. The essentials:
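DNA gyrase isolated and purified from E. coli H560. The end point is the lowest drug concentration […] that gives detectable cleavage of relaxed bacterial Col E1 plasmid DNA. Cleavage is read by agarose gel electrophoresis with ethidium bromide staining.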

The test system of the next experiment is Streptococcus pyogenes. In words: Minimum inhibitory concentration required against Gram-positive Streptococcus pyogenes. In kind it is functional.
The test system of experiment [2] is Escherichia coli. As to the kind of experiment: Minimum inhibitory concentration required against Gram-negative Escherichia coli LKY. It counts as functional. In a few lines:
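Standard microtitration MIC determination against E. coli LKY, a cell-wall-deficient, semi-permeable strain.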

For a further experiment, the system named is Staphylococcus aureus. In words: Minimum inhibitory concentration required against Gram-positive Staphylococcus aureus. It counts as functional.
Experiment [3] concerns Escherichia coli. In words: Minimum inhibitory concentration required against Gram-negative Escherichia coli TLC. It counts as functional.
Experiment [4] has as its system Escherichia coli. As to the kind of experiment: Minimum inhibitory concentration required against Gram-negative Escherichia coli WT. In kind it is functional. In a few lines:
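Standard microtitration MIC determination against wild-type E. coli strain MC4100.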

The subject of a further experiment is Enterococcus faecalis. As to the kind of experiment: Minimum inhibitory concentration required against Gram-positive Enterococcus faecalis. In kind it is functional.

SMILES strings stand for the structures. Values after ≈ are worked out from the molar mass of the structure shown.

In experiment [1], `O=c1c2cc(F)c(N3C[C@@H]4CCCN[C@@H]4C3)cc2n(C2CC2)c(=O)n1O` had an Activity of 5 µM. Further, the MIC against Streptococcus pyogenes turned out to be 32 µg/mL (≈ 88.8 µM); in the experiment with Escherichia coli [2], 2 µg/mL (≈ 5.55 µM); against Staphylococcus aureus, 32 µg/mL (≈ 88.8 µM); in the experiment on Escherichia coli [3], 1 µg/mL (≈ 2.77 µM); with Escherichia coli [4], 8 µg/mL (≈ 22.2 µM); in the experiment with Enterococcus faecalis it was 64 µg/mL (≈ 178 µM).
Regarding `N[C@H]1CCN(c2cc3c(cc2F)c(=O)n(O)c(=O)n3C2CC2)C1`, in experiment [1], the Activity was determined as 2 µM. The MIC was 4 µg/mL (≈ 12.5 µM) with Streptococcus pyogenes; 0.3 µg/mL (≈ 0.937 µM) against Escherichia coli [2]; 32 µg/mL (≈ 99.9 µM) in the experiment on Staphylococcus aureus; 0.25 µg/mL (≈ 0.78 µM) in the experiment on Escherichia coli [3]; 1 µg/mL (≈ 3.12 µM) in the experiment with Escherichia coli [4].
With `O=c1c2cc(F)c(N3CCCC3)cc2n(Cc2ccccc2)c(=O)n1O`, the Activity in experiment [1] is greater than 100 µM. For the same compound, the MIC was 32 µg/mL (≈ 90 µM) in the experiment on Streptococcus pyogenes; 32 µg/mL (≈ 90 µM) against Escherichia coli [2]; 16 µg/mL (≈ 45 µM) in the experiment with Staphylococcus aureus; 16 µg/mL (≈ 45 µM) in the experiment with Escherichia coli [3]; greater than 64 µg/mL against Escherichia coli [4]; greater than 64 µg/mL against Enterococcus faecalis.
In experiment [1], `O=c1c2cc(F)c(-n3ccnc3)cc2n(C2CC2)c(=O)n1O` yielded an Activity of 0.4 µM. Besides, the MIC is 64 µg/mL (≈ 212 µM) in the experiment on Streptococcus pyogenes; 8 µg/mL (≈ 26.5 µM) in the experiment on Escherichia coli [2]; 64 µg/mL (≈ 212 µM) in the experiment with Staphylococcus aureus; 2 µg/mL (≈ 6.62 µM) against Escherichia coli [3]; greater than 64 µg/mL against Escherichia coli [4]; 64 µg/mL (≈ 212 µM) with Enterococcus faecalis.
In experiment [1], `O=c1[nH]c2cc(N3CCCC3)c(F)cc2c(=O)n1O` yielded an Activity greater than 100 µM. For the same compound, the MIC with Streptococcus pyogenes worked out at 32 µg/mL (≈ 121 µM); in the experiment with Escherichia coli [2], 32 µg/mL (≈ 121 µM); against Staphylococcus aureus it was 8 µg/mL (≈ 30.2 µM); against Escherichia coli [3], 16 µg/mL (≈ 60.3 µM); against Escherichia coli [4], 64 µg/mL (≈ 241 µM).
`N[C@H]1CCN(c2c(F)cc3c(=O)n(O)c(=O)n(C4CC4)c3c2Cl)C1` showed an Activity in experiment [1] of 1 µM. For the same compound, the MIC against Streptococcus pyogenes is 4 µg/mL (≈ 11.3 µM); in the experiment with Escherichia coli [2], 0.5 µg/mL (≈ 1.41 µM); with Staphylococcus aureus, 16 µg/mL (≈ 45.1 µM); in the experiment with Escherichia coli [3] it was 1 µg/mL (≈ 2.82 µM); in the experiment with Escherichia coli [4], 2 µg/mL (≈ 5.64 µM); against Enterococcus faecalis, 32 µg/mL (≈ 90.2 µM).
Turning to `NCC1CCN(c2cc3c(cc2F)c(=O)n(O)c(=O)n3C2CC2)C1` (configuration not stated), the MIC in the experiment on Streptococcus pyogenes stood at 2 µg/mL (≈ 5.98 µM); in the experiment on Escherichia coli [2], 1 µg/mL (≈ 2.99 µM); with Staphylococcus aureus, 16 µg/mL (≈ 47.9 µM); in the experiment with Escherichia coli [3] it was 1 µg/mL (≈ 2.99 µM); against Escherichia coli [4], 8 µg/mL (≈ 23.9 µM).
In experiment [1], `NC1CN(c2cc3c(cc2F)c(=O)n(O)c(=O)n3C2CC2)C1` returned an Activity of 18 µM. The MIC against Streptococcus pyogenes was greater than 64 µg/mL; with Escherichia coli [2], 0.25 µg/mL (≈ 0.816 µM); against Staphylococcus aureus, greater than 64 µg/mL; in the experiment with Escherichia coli [3], 0.5 µg/mL (≈ 1.63 µM); against Escherichia coli [4], 16 µg/mL (≈ 52.2 µM).
`O=c1c2cc(F)c(N3CCC(CNCC(F)(F)F)C3)cc2n(C2CC2)c(=O)n1O` (configuration not stated): the Activity in experiment [1] worked out at 8 µM. Further, the MIC is 16 µg/mL (≈ 38.4 µM) against Streptococcus pyogenes; 1 µg/mL (≈ 2.4 µM) with Escherichia coli [2]; 4 µg/mL (≈ 9.61 µM) against Staphylococcus aureus; 0.5 µg/mL (≈ 1.2 µM) with Escherichia coli [3]; greater than 64 µg/mL with Escherichia coli [4]; 16 µg/mL (≈ 38.4 µM) in the experiment on Enterococcus faecalis.
In turn, `CN1CC2CN(c3cc4c(cc3F)c(=O)n(O)c(=O)n4C3CC3)CC2C1` (configuration not stated) displayed an Activity in experiment [1] of 7.8 µM. The MIC with Streptococcus pyogenes stood at 32 µg/mL (≈ 88.8 µM); in the experiment on Escherichia coli [2], 2 µg/mL (≈ 5.55 µM); against Staphylococcus aureus it was 32 µg/mL (≈ 88.8 µM); in the experiment on Escherichia coli [3] it was 1 µg/mL (≈ 2.77 µM); in the experiment with Escherichia coli [4] it was 4 µg/mL (≈ 11.1 µM); in the experiment with Enterococcus faecalis it was 32 µg/mL (≈ 88.8 µM).
As to `CC(C)(N)[C@@H]1CCN(c2cc3c(cc2F)c(=O)n(O)c(=O)n3C2CC2)C1`, the Activity in experiment [1] is 2.2 µM. Further, the minimum inhibitory concentration (MIC) was 32 µg/mL (≈ 88.3 µM) in the experiment on Streptococcus pyogenes; 2 µg/mL (≈ 5.52 µM) against Escherichia coli [2]; 16 µg/mL (≈ 44.1 µM) against Staphylococcus aureus; 0.5 µg/mL (≈ 1.38 µM) with Escherichia coli [3]; 8 µg/mL (≈ 22.1 µM) against Escherichia coli [4]; 16 µg/mL (≈ 44.1 µM) with Enterococcus faecalis.
For `O=c1c2cc(F)c(N3CCCC3)cc2n(CC2CC2)c(=O)n1O`, the Activity in experiment [1] stood at 13 µM. Besides, the MIC with Streptococcus pyogenes amounted to 8 µg/mL (≈ 25.1 µM); against Escherichia coli [2], 0.5 µg/mL (≈ 1.57 µM); in the experiment on Staphylococcus aureus, 8 µg/mL (≈ 25.1 µM); against Escherichia coli [3] it was 0.5 µg/mL (≈ 1.57 µM); in the experiment on Escherichia coli [4], 32 µg/mL (≈ 100 µM); in the experiment with Enterococcus faecalis, 64 µg/mL (≈ 200 µM).
In experiment [1], `O=c1c2cc(F)c(N3CCCC3)cc2n(C2CC2)c(=O)n1O` had an Activity of 7 µM. Further, the MIC with Streptococcus pyogenes is 16 µg/mL (≈ 52.4 µM); in the experiment on Escherichia coli [2] it was 0.1 µg/mL (≈ 0.328 µM); against Staphylococcus aureus, 1 µg/mL (≈ 3.28 µM); in the experiment with Escherichia coli [3] it was 0.13 µg/mL (≈ 0.426 µM); against Escherichia coli [4], 8 µg/mL (≈ 26.2 µM).
For `C[C@H](N)[C@@H]1CCN(c2cc3c(cc2F)c(=O)n(O)c(=O)n3C2CC2)C1`, the Activity in experiment [1] amounted to 6.4 µM. Moreover, the MIC against Streptococcus pyogenes worked out at 0.5 µg/mL (≈ 1.44 µM); against Escherichia coli [2] it was 0.12 µg/mL (≈ 0.344 µM); in the experiment on Staphylococcus aureus it was 1 µg/mL (≈ 2.87 µM); with Escherichia coli [3], 0.12 µg/mL (≈ 0.344 µM); in the experiment with Escherichia coli [4], 8 µg/mL (≈ 23 µM); in the experiment with Enterococcus faecalis, 4 µg/mL (≈ 11.5 µM).
Consider `O=c1c2cc(F)c(N3CCCC3)cc2n(-c2ccc(F)cc2F)c(=O)n1O`, for which the Activity in experiment [1] is greater than 100 µM. In addition, the MIC was 32 µg/mL (≈ 84.8 µM) against Streptococcus pyogenes; 32 µg/mL (≈ 84.8 µM) in the experiment with Escherichia coli [2]; 64 µg/mL (≈ 170 µM) in the experiment on Staphylococcus aureus; 32 µg/mL (≈ 84.8 µM) with Escherichia coli [3]; greater than 64 µg/mL against Escherichia coli [4]; 64 µg/mL (≈ 170 µM) in the experiment on Enterococcus faecalis.
In experiment [1], `O=C(O)c1cn(C2CC2)c2cc(N3CCNCC3)c(F)cc2c1=O` [CIPROFLOXACIN] registered an Activity of 0.4 µM. The values for the MIC against Streptococcus pyogenes, against Staphylococcus aureus and in the experiment with Enterococcus faecalis were 2 µg/mL (≈ 6.04 µM), 4 µg/mL (≈ 12.1 µM) and 0.4 µg/mL (≈ 1.21 µM), respectively.
In experiment [1], `CCn1c(=O)n(O)c(=O)c2cc(F)c(N3CCCC3)cc21` displayed an Activity greater than 100 µM. The MIC against Streptococcus pyogenes was 32 µg/mL (≈ 109 µM); against Escherichia coli [2], 2 µg/mL (≈ 6.82 µM); in the experiment with Staphylococcus aureus, 32 µg/mL (≈ 109 µM); in the experiment with Escherichia coli [3] it was 1 µg/mL (≈ 3.41 µM); in the experiment on Escherichia coli [4] it was greater than 64 µg/mL.
For `N[C@H]1CCN(c2c(F)cc3c(=O)n(O)c(=O)n(C4CC4)c3c2F)C1`, the Activity in experiment [1] stood at 0.28 µM. Moreover, the MIC against Streptococcus pyogenes was 16 µg/mL (≈ 47.3 µM); in the experiment on Escherichia coli [2], 2 µg/mL (≈ 5.91 µM); against Staphylococcus aureus it was 32 µg/mL (≈ 94.6 µM); with Escherichia coli [3] it was 1 µg/mL (≈ 2.96 µM); in the experiment on Escherichia coli [4] it was 8 µg/mL (≈ 23.6 µM); in the experiment with Enterococcus faecalis, 16 µg/mL (≈ 47.3 µM).
In the case of `CN[C@@H](C)[C@@H]1CCN(c2cc3c(cc2F)c(=O)n(O)c(=O)n3C2CC2)C1`, the Activity in experiment [1] is 6.2 µM. Further, the MIC was 2 µg/mL (≈ 5.52 µM) in the experiment with Streptococcus pyogenes; 4 µg/mL (≈ 11 µM) against Escherichia coli [2]; 16 µg/mL (≈ 44.1 µM) with Staphylococcus aureus; 2 µg/mL (≈ 5.52 µM) in the experiment with Escherichia coli [3]; 32 µg/mL (≈ 88.3 µM) in the experiment with Escherichia coli [4]; 16 µg/mL (≈ 44.1 µM) in the experiment on Enterococcus faecalis.
Regarding `N[C@@H]1[C@H]2CN(c3cc4c(cc3F)c(=O)n(O)c(=O)n4C3CC3)C[C@@H]12`, the Activity in experiment [1] is 0.7 µM. The MIC with Streptococcus pyogenes turned out to be 2 µg/mL (≈ 6.02 µM); in the experiment with Escherichia coli [2], 0.25 µg/mL (≈ 0.752 µM); in the experiment on Staphylococcus aureus, 4 µg/mL (≈ 12 µM); against Escherichia coli [3], 0.25 µg/mL (≈ 0.752 µM); in the experiment with Escherichia coli [4], 1 µg/mL (≈ 3.01 µM); in the experiment on Enterococcus faecalis it was 4 µg/mL (≈ 12 µM).
`Cn1c(=O)n(O)c(=O)c2cc(F)c(N3CCCC3)cc21`: the Activity in experiment [1] is greater than 100 µM. For the same compound, the MIC was greater than 64 µg/mL with Streptococcus pyogenes; 16 µg/mL (≈ 57.3 µM) against Escherichia coli [2]; greater than 64 µg/mL against Staphylococcus aureus; 8 µg/mL (≈ 28.6 µM) in the experiment on Escherichia coli [3]; 32 µg/mL (≈ 115 µM) against Escherichia coli [4]; greater than 64 µg/mL against Enterococcus faecalis.

What is called MIC is the smallest concentration in the dilution series that meets the test's criterion for growth inhibition. Higher therefore signals a need for much substance.
